Source: ChEMBL document CHEMBL4145570, “Structures and Biological Evaluation of Monoterpenoid Glycosides from the Roots of Paeonia lactiflora” (J Nat Prod, 2018)
pIC50: −log10 of the molar value. The source made the active and inactive calls. The rule behind the calls is not given here.

Key:
Peritoneal macrophage = assay: Inhibition of LPS-induced TNFalpha secretion in C57BL6J mouse peritoneal macrophages at 10 uM after 24 hrs; assay type: functional, cell-based
[1] = target: T1, Tyrosine-protein phosphatase non-receptor type 1 (Homo sapiens) (UniProt P18031); assay: Inhibition of PTP1B (unknown origin) at 10 uM
T1 sequence (whole entry): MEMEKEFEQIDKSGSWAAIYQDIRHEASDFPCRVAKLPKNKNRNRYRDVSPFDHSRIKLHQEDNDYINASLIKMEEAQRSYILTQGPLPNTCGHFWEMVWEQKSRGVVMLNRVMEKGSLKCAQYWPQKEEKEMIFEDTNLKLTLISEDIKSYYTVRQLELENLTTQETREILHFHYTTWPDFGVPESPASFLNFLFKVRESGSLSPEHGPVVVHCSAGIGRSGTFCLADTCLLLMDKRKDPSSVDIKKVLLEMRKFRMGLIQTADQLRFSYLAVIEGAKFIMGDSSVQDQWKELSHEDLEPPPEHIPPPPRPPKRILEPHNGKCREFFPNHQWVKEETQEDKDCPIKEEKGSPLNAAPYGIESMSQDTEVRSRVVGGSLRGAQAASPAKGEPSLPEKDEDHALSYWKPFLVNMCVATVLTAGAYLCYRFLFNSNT

RAW264.7 [2] = assay: Antiinflammatory activity in mouse RAW264.7 cells assessed as inhibition of LPS-induced NO production at 40 uM relative to control; assay type: functional
HCT-8 = assay: Cytotoxicity against human HCT8 cells assessed as decrease in cell viability at 10 uM after 24 hrs by MTT assay; assay type: functional, cell-based
RAW264.7 [3] = assay: Antiinflammatory activity in mouse RAW264.7 cells assessed as inhibition of LPS-induced NO production at 10 uM relative to control; assay type: functional
RAW264.7 [4] = assay: Antiinflammatory activity in mouse RAW264.7 cells assessed as inhibition of LPS-induced NO production at 60 uM relative to control; assay type: functional
Bel-7402 = assay: Cytotoxicity against human Bel7402 cells assessed as decrease in cell viability at 10 uM after 24 hrs by MTT assay; assay type: functional, cell-based
RAW264.7 [5] = assay: Cytotoxicity against mouse RAW264.7 cells up to 100 uM; assay type: cell-based
Summary of the method: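 Viability assessed in LPS-stimulated RAW264.7 macrophages during the NO-production assay, at concentrations up to 100 μM.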

HepG2 = assay: Protection against acetaminophen-induced cell injury in human HepG2 cells at 10 uM after 24 hrs by MTT assay; assay type: functional, cell-based
RAW264.7 [6] = assay: Antiinflammatory activity in mouse RAW264.7 cells assessed as inhibition of LPS-induced NO production at 20 uM relative to control; assay type: functional
RAW264.7 [7] = assay: Antiinflammatory activity in mouse RAW264.7 cells assessed as inhibition of LPS-induced NO production; assay type: functional, cell-based
Summary of the method: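 NO release measured in LPS-stimulated RAW264.7 macrophages alongside an unstimulated control group; IC50 derived; dexamethasone as positive control.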

BGC-823 = assay: Cytotoxicity against human BGC823 cells assessed as decrease in cell viability at 10 uM after 24 hrs by MTT assay; assay type: functional, cell-based
A2780 = assay: Cytotoxicity against human A2780 cells assessed as decrease in cell viability at 10 uM after 24 hrs by MTT assay; assay type: functional, cell-based
A549 = assay: Cytotoxicity against human A549 cells assessed as decrease in cell viability at 10 uM after 24 hrs by MTT assay; assay type: functional, cell-based
RAW264.7 [8] = assay: Antiinflammatory activity in mouse RAW264.7 cells assessed as inhibition of LPS-induced NO production at 80 uM relative to control; assay type: functional

| inhibition [1] | pIC50 (RAW264.7 [7]) | Compound | inhibition (Peritoneal macrophage) | inhibition at 40 µM (RAW264.7 [2]) [%] | Activity (HCT-8) | inhibition at 10 µM (RAW264.7 [3]) [%] | inhibition at 60 µM (RAW264.7 [4]) [%] | Activity (Bel-7402) | Activity (RAW264.7 [5]) | Activity (HepG2) | inhibition at 20 µM (RAW264.7 [6]) [%] | Activity (BGC-823) | Activity (A2780) | Activity (A549) | inhibition at 80 µM (RAW264.7 [8]) [%] |
| --- | --- | --- | --- | --- | --- | --- | --- | --- | --- | --- | --- | --- | --- | --- | --- |
| inactive | 4.19 | CC1=CC(=O)[C@H]2C[C@@]1(O[C@@H]1O[C@H](CO)[C@@H](O)[C@H](O)[C@H]1O)C2(C)COC(=O)c1ccccc1 (stereo partly specified) | inactive | 26 | inactive | 25.7 | 45.9 | inactive | Non-Toxic | inactive | 19.3 | inactive | inactive | inactive | 61.7 |
| inactive | < 4.00 | C=C[C@@](C)(O)CC/C=C(\C)C(=O)OC[C@H]1O[C@@H](O[C@]23CC4C2(COC(=O)c2ccccc2)[C@H]2O[C@]4(O)C[C@]3(C)O2)[C@H](O)[C@@H](O)[C@@H]1O | inactive | 28.1 | inactive | 9.85 | 38.1 | inactive | Non-Toxic | inactive | 22.6 | inactive | inactive | inactive | 41.3 |
| – | 5.08 | C[C@@H]1C[C@H]2[C@@H]3CCC4=CC(=O)C=C[C@]4(C)[C@@]3(F)[C@@H](O)C[C@]2(C)[C@@]1(O)C(=O)CO [DEXAMETHASONE] | – | – | – | – | – | – | – | – | – | – | – | – | – |
| inactive | 4.22 | C[C@]12CC(=O)[C@H]3C[C@@]1(O[C@@H]1O[C@H](CO)[C@@H](O)[C@H](O)[C@H]1O)O[C@@H](O2)[C@H]3COC(=O)c1ccccc1 | inactive | 34.9 | inactive | 28 | 49.9 | inactive | Non-Toxic | inactive | 29.6 | inactive | inactive | inactive | 61 |
| inactive | 4.01 | CC(C)c1ccc(CO[C@@H]2O[C@H](CO[C@@H]3O[C@@H](C)[C@H](O)[C@@H](O)[C@H]3O)[C@@H](O)[C@H](O)[C@H]2O)cc1 | inactive | 31.1 | inactive | 22.2 | 38.7 | inactive | Non-Toxic | inactive | 23.6 | inactive | inactive | inactive | 52.4 |
| inactive | < 4.00 | CC(C)=CCC/C(C)=C/C(=O)O[C@@H]1O[C@H](CO[C@@H]2O[C@@H](C)[C@H](O)[C@@H](O)[C@H]2O)[C@@H](O)[C@H](O)[C@H]1O | inactive | 29.2 | inactive | 21.4 | 33.4 | inactive | Non-Toxic | inactive | 21.4 | inactive | inactive | inactive | 41 |
| inactive | < 4.00 | CC1(C)[C@@H]2C[C@H]1[C@@H](O)C[C@@H]2C(=O)OC[C@H]1O[C@@H](O[C@]23CC4C2(COC(=O)c2ccccc2)[C@H]2O[C@]4(O)C[C@]3(C)O2)[C@H](O)[C@@H](O)[C@@H]1O | inactive | 27.5 | inactive | 8.58 | 38.7 | inactive | Non-Toxic | inactive | 23.3 | inactive | inactive | inactive | 40.8 |
| inactive | < 4.00 | CC1=CC(=O)[C@H]2C[C@]1(O[C@@H]1O[C@H](COC(=O)c3ccccc3)[C@@H](O)[C@H](O)[C@H]1O)C2(C)CO (stereo partly specified) | inactive | 18.3 | inactive | 12.8 | 31.9 | inactive | Non-Toxic | inactive | 16.2 | inactive | inactive | inactive | 45 |
| inactive | < 4.00 | CC12C(=O)O[C@@]3(C)C[C@@H](O)[C@H]1C[C@]23O[C@@H]1O[C@H](COC(=O)c2ccccc2)[C@@H](O)[C@H](O)[C@H]1O | inactive | 28.2 | inactive | 19.1 | 34.8 | inactive | Non-Toxic | inactive | 24.4 | inactive | inactive | inactive | 39.4 |
| inactive | < 4.00 | C[C@]1(C(=O)OC[C@H]2O[C@@H](O[C@]34CC5C3(COC(=O)c3ccccc3)[C@H]3O[C@]5(O)C[C@]4(C)O3)[C@H](O)[C@@H](O)[C@@H]2O)[C@@H]2CC[C@@H](CO)[C@H]1C2 | inactive | 22.1 | inactive | 19.7 | 39.5 | inactive | Non-Toxic | inactive | 20.9 | inactive | inactive | inactive | 40.7 |
| inactive | < 4.00 | C[C@]1(C(=O)OC[C@H]2O[C@@H](O[C@]34CC5C3(COC(=O)c3ccccc3)[C@H]3O[C@]5(O)C[C@]4(C)O3)[C@H](O)[C@@H](O)[C@@H]2O)[C@@H]2CC[C@H](CO)[C@H]1C2 | inactive | 25.8 | inactive | 16.5 | 29.3 | inactive | Non-Toxic | inactive | 22.8 | inactive | inactive | inactive | 44.6 |
